Calls of active or inactive are those of the source.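 Rule for the calls, unless noted: active = viability at or below 30% in both replicate assays; inconclusive = viability at or below 30% in just one of the two assays; inactive = the rest.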
Experiments:
[1] = reducers of endogenous Her2 protein level, primary screen, SKBR3 breast tumor cells, AlphaScreen, ATP viability (AID 461;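 active = Her2 level under about 52% in both replicate screens, with viability over 70% of control, limit read from the data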;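 for Her2 level: lower value means less Her2 protein in the cells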;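 for viability: percent of carrier control wells set as 100% viability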); conditions: 18-24 h, measured here: SKBR3 viability, ATP luminescence, at 10 µM
[2] = target: Receptor tyrosine-protein kinase erbB-2 (Homo sapiens) (UniProt P04626); test: as above; conditions: 18-24 h, at 10 µM, stronger effect = lower value
[3] = SK-BR-3 cell growth inhibitors, pilot screen, 24 h, human (AID 572;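 active = viability at or below 10% of carrier control in both of two separate runs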;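 note: compound exposure lasted between 18 and 24 h rather than exactly 24 h; 100% = carrier-treated control wells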); conditions: SK-BR-3 viability, CellTiter-Glo luminescence, at 10 µM, stronger effect = lower value
[4] = HUVEC growth inhibition – cell-based, human, primary screen (AID 575); conditions: HUVEC proliferation, CellTiter-Glo luminescence, 72 h; at 10 µM; stronger effect = lower value;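 note: 100% = median of untreated cell wells with 0.1% DMSO on each plate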
Procedure, shortened: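 Timing: 72 h treatment at 37 °C; material: HUVEC primary cells; technique: CellTiter-Glo luminescence measuring cellular ATP; controls: vehicle and MePR control wells; measure: percent of median DMSO-control luminescence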

[5] = growth inhibitors of H69AR lung tumor, primary screen, human, duplicate replicates (AID 580;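 active = viability at or under a set limit in both replicates, limit being median viability minus 3 SD, cut at about 48% in these data, passing the limit was not always enough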;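 note: 100% = mean luminescence of untreated wells and 0% = no signal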); conditions: H69AR lung tumor cells viability, ATP luminescence, 72 h; at 10 µM; stronger effect = lower value
[6] = reversal of MRP1-mediated doxorubicin resistance, pilot screen, H69AR cells, doxorubicin co-treatment (AID 601;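 active = viability loss from added drug above about 55%, and viability with drug at most 40%, in both replicates, limit read from the data, passing the limit was not always enough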); conditions: CellTiter-Glo, 72 h, at 10 µM; for differential viability (reversal): stronger effect = higher value
[7] = 384-well plate pilot, post-Golgi transport modulator project, inhibition of yeast transport mutant growth (AID 636; in the data active = inhibition above about 31%); conditions: absorbance 615 nm, about 18 h, stronger effect = higher value
[8] = growth suppression of yeast trafficking mutant, preliminary HTS, modulators of trafficking downstream of Golgi apparatus project, 1536-format plate, OD 615 nm (AID 637; in the data active = inhibition above about 30%); conditions: yeast transport mutant growth, absorbance 615 nm, 18 h; stronger effect = higher value
[9] = H69AR cells + 2 uM doxorubicin, measured here: viability with 2 uM doxorubicin, stronger effect = lower value
[10] = H69AR cells, compound alone cytotoxicity

Receptor tyrosine-protein kinase erbB-2 (Homo sapiens), sequence (P04626 whole entry, looked up): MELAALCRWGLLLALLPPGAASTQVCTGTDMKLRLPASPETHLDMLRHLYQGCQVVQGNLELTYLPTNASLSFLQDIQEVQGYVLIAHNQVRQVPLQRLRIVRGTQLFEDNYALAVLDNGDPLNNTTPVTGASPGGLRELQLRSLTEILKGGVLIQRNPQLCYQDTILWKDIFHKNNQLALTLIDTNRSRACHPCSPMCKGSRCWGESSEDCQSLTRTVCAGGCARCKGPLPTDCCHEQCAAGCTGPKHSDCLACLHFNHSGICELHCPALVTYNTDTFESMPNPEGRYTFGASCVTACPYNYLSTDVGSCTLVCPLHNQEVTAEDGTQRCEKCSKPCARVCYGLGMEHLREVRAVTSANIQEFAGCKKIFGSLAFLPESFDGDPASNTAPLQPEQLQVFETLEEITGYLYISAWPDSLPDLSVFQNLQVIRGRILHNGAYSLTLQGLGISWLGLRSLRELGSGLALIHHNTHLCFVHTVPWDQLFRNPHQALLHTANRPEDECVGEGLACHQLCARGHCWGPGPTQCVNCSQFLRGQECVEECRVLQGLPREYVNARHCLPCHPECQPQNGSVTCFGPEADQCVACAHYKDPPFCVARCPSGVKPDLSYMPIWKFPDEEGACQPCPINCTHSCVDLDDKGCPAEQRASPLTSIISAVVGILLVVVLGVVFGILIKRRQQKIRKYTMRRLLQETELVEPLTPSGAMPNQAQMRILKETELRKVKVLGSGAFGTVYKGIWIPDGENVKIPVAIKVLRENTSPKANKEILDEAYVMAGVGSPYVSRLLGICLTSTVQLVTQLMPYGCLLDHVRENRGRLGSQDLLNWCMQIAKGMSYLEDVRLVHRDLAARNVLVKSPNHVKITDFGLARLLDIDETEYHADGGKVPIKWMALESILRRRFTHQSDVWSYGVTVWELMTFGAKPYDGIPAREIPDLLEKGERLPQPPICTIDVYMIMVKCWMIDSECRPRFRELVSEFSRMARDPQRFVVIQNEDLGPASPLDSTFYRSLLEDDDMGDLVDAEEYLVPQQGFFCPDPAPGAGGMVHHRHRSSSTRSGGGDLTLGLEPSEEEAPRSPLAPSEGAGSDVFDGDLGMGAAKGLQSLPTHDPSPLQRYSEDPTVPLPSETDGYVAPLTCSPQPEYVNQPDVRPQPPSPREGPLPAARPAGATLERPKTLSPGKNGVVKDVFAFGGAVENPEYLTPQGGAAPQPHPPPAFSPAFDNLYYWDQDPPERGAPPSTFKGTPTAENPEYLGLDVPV

SMILES | viability [1] [%] | Her2 level [2] | viability [3] | viability [4] | viability [5] | differential viability (reversal) ([6]; H69AR cells + 2 uM doxorubicin) | viability [6, 9] [%] | viability [6, 10] [%] | inhibition [7] | inhibition [8]
CC12CCC(C(=O)O)(c3nc(C#N)c(C#N)nc31)C2(C)C (stereo not given) | 106 | 96.5% (inactive) | 106% (inactive) | 115% (inactive) | 91.6% (inactive) | 6.8% (inactive) | 84.8 | 91.6 | -6.27% (inactive) | 6.07% (inactive)
COC(=O)c1cn(-c2ccccc2)nc1C(=O)OC | 93.5 | 89.5% (inactive) | 93.5% (inactive) | 91% (inactive) | 97.8% (inactive) | 10.9% (inactive) | 86.9 | 97.8 | -4.8% (inactive) | -1.97% (inactive)
Cc1ccc(CNC(=O)C2CCN(S(=O)(=O)c3cccs3)CC2)o1 | 138 | 87% (inactive) | 138% (inactive) | 89.5% (inactive) | 81% (inactive) | 6.39% (inactive) | 74.6 | 81 | -4.68% (inactive) | 4.76% (inactive)
CCOC(=O)c1[nH]c(C)c(C(=O)Nc2ccccc2C)c1C | 79.5 | 85% (inactive) | 79.5% (inactive) | 60.8% (inactive) | 19.3% (active) | -46.6% (inactive) | 65.9 | 19.3 | -0.9% (inactive) | 3.67% (inactive)
N#Cc1cnn(Cc2ccc(Cl)cc2)c1N | 92 | 97.5% (inactive) | 92% (inactive) | 92.7% (inactive) | 95.4% (inactive) | 10.4% (inactive) | 84.9 | 95.4 | -7.03% (inactive) | -7.21% (inactive)
CCN(CC)c1nc2cc(OC)ccc2cc1C#N | 104 | 80.5% (inactive) | 104% (inactive) | 86.1% (inactive) | 68.2% (inactive) | -14.1% (inactive) | 82.3 | 68.2 | -2.86% (inactive) | -5.24% (inactive)
Cc1ccc(NC(=O)CSc2nnc(CCCCCNC(=O)OC(C)(C)C)o2)c(C)c1 | 112 | 87% (inactive) | 112% (inactive) | 88.6% (inactive) | 93.2% (inactive) | 1.79% (inactive) | 91.4 | 93.2 | 1.71% (inactive) | 1.29% (inactive)
CC(=O)Nc1ccn(-c2ccccc2)n1 | 83 | 105% (inactive) | 83% (inactive) | 97.9% (inactive) | 93.6% (inactive) | -4.04% (inactive) | 97.6 | 93.6 | 0% (inactive) | -6.77% (inactive)
CSC(=O)CC(=O)NC(=O)c1ccccc1 | 102 | 97% (inactive) | 102% (inactive) | 108% (inactive) | 97.9% (inactive) | -5.79% (inactive) | 104 | 97.9 | -1.05% (inactive) | 5.74% (inactive)
O=C(COc1ccccc1Cl)OCC(=O)N1CCN(S(=O)(=O)c2ccccc2)CC1 | 101 | 85% (inactive) | 101% (inactive) | 89.4% (inactive) | 87.4% (inactive) | -1.84% (inactive) | 89.2 | 87.4 | -6.13% (inactive) | -2.79% (inactive)
O=C(Nc1nccs1)c1ccc(Cl)c(S(=O)(=O)N2CCCCC2)c1 | 89 | 65% (inactive) | 89% (inactive) | 84.3% (inactive) | 87.2% (inactive) | -9.49% (inactive) | 96.7 | 87.2 | -5.81% (inactive) | 3.83% (inactive)
COc1ccc(-c2noc(CN3C(=O)c4ccccc4C3=O)n2)cc1 | 102 | 108% (inactive) | 102% (inactive) | 97.5% (inactive) | 102% (inactive) | 5.23% (inactive) | 96.4 | 102 | -0.92% (inactive) | 11.3% (inactive)
O=c1oc2ccccc2c(N2CCCCC2)c1CN1CCCCC1 | 86 | 99% (inactive) | 86% (inactive) | 86.2% (inactive) | 82.5% (inactive) | -0.775% (inactive) | 83.3 | 82.5 | -1.05% (inactive) | -4.03% (inactive)
COc1ccccc1C1C(C#N)=C(N)Oc2cc(C)n(Cc3ccccn3)c(=O)c21 (stereo not given) | 108 | 133% (inactive) | 108% (inactive) | 93.9% (inactive) | 90.2% (inactive) | -2.41% (inactive) | 92.6 | 90.2 | -0.66% (inactive) | -6.94% (inactive)
NC(=O)c1oc2ccc(Cl)cc2c1NC(=O)CN1CCOCC1 | 93.5 | 81% (inactive) | 93.5% (inactive) | 85.3% (inactive) | 98.5% (inactive) | 10.1% (inactive) | 88.4 | 98.5 | -5.26% (inactive) | -2.36% (inactive)
COc1ccc(-c2nnc(SCC(=O)Nc3cc(C)on3)n2C)cc1OC | 101 | 90% (inactive) | 101% (inactive) | 108% (inactive) | 105% (inactive) | 11.9% (inactive) | 92.6 | 105 | -6.22% (inactive) | 4.59% (inactive)

SMILES | viability [1] [%] | Her2 level [2] | viability [3] | viability [4] | viability [5] | differential viability (reversal) ([6]; H69AR cells + 2 uM doxorubicin) | viability [6, 9] [%] | viability [6, 10] [%] | inhibition [7] | inhibition [8]
Cn1c(=O)c2c(nc(NCC3CCCO3)n2C)n(C)c1=O (stereo not given) | 102 | 104% (inactive) | 102% (inactive) | 105% (inactive) | 103% (inactive) | 7.24% (inactive) | 95.5 | 103 | -1.33% (inactive) | -3.11% (inactive)
COC(=O)CSc1nc2sc3c(c2c(=O)n1C1CCCCC1)CCN(C)C3 | 102 | 75.5% (inactive) | 102% (inactive) | 84.7% (inactive) | 95% (inactive) | 2.91% (inactive) | 92.1 | 95 | -5.66% (inactive) | 1.83% (inactive)
O=C(Cn1cnc2c(nnn2-c2ccc(F)cc2)c1=O)NCc1ccco1 | 97 | 74% (inactive) | 97% (inactive) | 97.1% (inactive) | 84.8% (inactive) | -0.975% (inactive) | 85.7 | 84.8 | -0.39% (inactive) | -2.73% (inactive)
CN1CCN(c2nc3c(c(=O)[nH]c(=O)n3C)n2CCOc2ccccc2)CC1 | 75.5 | 85.5% (inactive) | 75.5% (inactive) | 80.1% (inactive) | 92.2% (inactive) | 0.615% (inactive) | 91.5 | 92.2 | -6.49% (inactive) | 2.62% (inactive)
CC(C)COc1ccc(-c2nnn(CC(=O)N3CCCC3)n2)cc1 | 86 | 85% (inactive) | 86% (inactive) | 108% (inactive) | 104% (inactive) | 14.9% (inactive) | 88.9 | 104 | -8.67% (inactive) | 16.9% (inactive)
Cc1nnc(NC(=O)CSc2nnc(-c3ccc(S(=O)(=O)N4CCCC4)cc3)n2C)s1 | 93 | 88.5% (inactive) | 93% (inactive) | 104% (inactive) | 99% (inactive) | 6.45% (inactive) | 92.6 | 99 | -2.8% (inactive) | -2.1% (inactive)
COCCN(CCOC)C(=O)c1sc2nc(-c3ccccc3)cn2c1C | 93 | 78% (inactive) | 93% (inactive) | 82.4% (inactive) | 93.1% (inactive) | 10.4% (inactive) | 82.7 | 93.1 | -3.82% (inactive) | -5% (inactive)
Nc1c(C(=O)NCc2ccco2)nnn1Cc1ccccc1 | 85.5 | 102% (inactive) | 85.5% (inactive) | 92.1% (inactive) | 96% (inactive) | 0.935% (inactive) | 95.1 | 96 | -6.32% (inactive) | 3.33% (inactive)
CCOC(=O)N1CCC(N2C(=O)c3ccccc3C2Nc2cccnc2)CC1 (stereo not given) | 91.5 | 104% (inactive) | 91.5% (inactive) | 112% (inactive) | 85.7% (inactive) | 0.11% (inactive) | 85.6 | 85.7 | -2.05% (inactive) | -3% (inactive)
CC1(C)Cc2c(sc3c2c(=N)n(Cc2ccco2)c(=O)n3Cc2ccccc2)CO1 | 98.5 | 88.5% (inactive) | 98.5% (inactive) | 90.1% (inactive) | 71.9% (inactive) | 28.9% (inactive) | 43 | 71.9 | -1.82% (inactive) | -1.27% (inactive)
CCOC(=O)c1cccc(NC(=O)C2CCN(S(=O)(=O)c3cccs3)CC2)c1 | 75.5 | 96% (inactive) | 75.5% (inactive) | 60.7% (inactive) | 65% (inactive) | -7.91% (inactive) | 72.9 | 65 | -5.58% (inactive) | -3.81% (inactive)
CC1(C)CC(=O)C(C=Nc2ccncc2)=C(O)C1 | 96.5 | 93% (inactive) | 96.5% (inactive) | 92.2% (inactive) | 106% (inactive) | 7.13% (inactive) | 99.3 | 106 | -4.19% (inactive) | -7.62% (inactive)
O=C(CCc1ccc(S(=O)(=O)N2CCOCC2)cc1)NCCc1ccccn1 | 100 | 102% (inactive) | 100% (inactive) | 94.8% (inactive) | 87.9% (inactive) | -13.7% (inactive) | 102 | 87.9 | -1.04% (inactive) | -4.13% (inactive)
CC(=O)n1nc(-c2ccco2)nc1SCc1ccccc1 | 77 | 103% (inactive) | 77% (inactive) | 97.2% (inactive) | 98.7% (inactive) | 14.9% (inactive) | 83.8 | 98.7 | 1.54% (inactive) | 0% (inactive)
COc1ccc(CC(=O)Nc2ccc(OC)c(NC(=O)c3ccco3)c2)cc1 | 91 | 106% (inactive) | 91% (inactive) | 85.8% (inactive) | 81.9% (inactive) | -9.55% (inactive) | 91.5 | 81.9 | 4% (inactive) | -2.38% (inactive)
CCn1cc(C(=O)NCCN(C)CCc2ccccc2)c(=O)c2cc(S(=O)(=O)N(C)C)ccc21 | 90 | 106% (inactive) | 90% (inactive) | 75.9% (inactive) | 81.2% (inactive) | 1.48% (inactive) | 79.8 | 81.2 | -1.73% (inactive) | 12.6% (inactive)
